STAT3 inh: reduces IL-6 driven STAT3 reporter signal; U3A cells, IL-6 STAT3-luciferase reporter, luminescence; host cell line lacks STAT1; inhibition, % at 5.5 µM; 190,000 tested, 0.89% active;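 active = inhibition above the mean inhibition across all screened compounds plus 3 SD, cut at about 44% in these data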;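 note: 0% = DMSO only wells and 100% = 100 µM nifuroxazide control wells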
STAT3 act-1: increases IL-6 driven STAT3 reporter signal. AID 871. activation (% of control), % at 5.6 µM. 190,000 tested, 0.91% active. U3A cells, IL-6 STAT3-luciferase reporter, luminescence; 100% = signal with IL-6 EC80 alone;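 active = activation above the screen-wide mean of compound activation plus 3 SD, cut at about 130% in these data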;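 note: 0% = background luminescence of wells with medium and substrate only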
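Material: STAT1-lacking human U3A cells, STAT3 luciferase reporter | Benchmarks: IL-6-only wells as 100% reference | Probe or stimulus: IL-6 (33 ng/mL) | Timing: Compound 1 h, then IL-6 6 h at 37 °C | Detection: Luminescence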
Platelet DG rel: modulates dense granule release in human platelets; inhibition, %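 (compounds screened at 7.5 µM in platelet-rich plasma)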; 300,000 tested, 0.22% active; AID 1663; human platelet-rich plasma, SFLLRN dense granule ATP release, luminescence;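 active = mean replicate score, as percent of positive control, at or above 50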
PERK inhibitor: inhibitors of human PERK kinase; 220,000 tested, 0.17% active; AID 1416; inhibition, % at 5.6 µM; CHO PERK-DD fusion, SEAP luminescence translation reporter; Q9NZJ5;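 active = inhibition above the mean inhibition of all tested compounds plus 3 SD, set separately per screening campaign, cut at about 2.9% in these data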;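 note: PERK kinase domain activated by AP20187 dimerizer at 100 nM; 0% = DMSO with dimerizer and 100% = rapamycin at 8.4 µM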
Target sequence (Q9NZJ5 whole entry, looked up, the tested form may be a part): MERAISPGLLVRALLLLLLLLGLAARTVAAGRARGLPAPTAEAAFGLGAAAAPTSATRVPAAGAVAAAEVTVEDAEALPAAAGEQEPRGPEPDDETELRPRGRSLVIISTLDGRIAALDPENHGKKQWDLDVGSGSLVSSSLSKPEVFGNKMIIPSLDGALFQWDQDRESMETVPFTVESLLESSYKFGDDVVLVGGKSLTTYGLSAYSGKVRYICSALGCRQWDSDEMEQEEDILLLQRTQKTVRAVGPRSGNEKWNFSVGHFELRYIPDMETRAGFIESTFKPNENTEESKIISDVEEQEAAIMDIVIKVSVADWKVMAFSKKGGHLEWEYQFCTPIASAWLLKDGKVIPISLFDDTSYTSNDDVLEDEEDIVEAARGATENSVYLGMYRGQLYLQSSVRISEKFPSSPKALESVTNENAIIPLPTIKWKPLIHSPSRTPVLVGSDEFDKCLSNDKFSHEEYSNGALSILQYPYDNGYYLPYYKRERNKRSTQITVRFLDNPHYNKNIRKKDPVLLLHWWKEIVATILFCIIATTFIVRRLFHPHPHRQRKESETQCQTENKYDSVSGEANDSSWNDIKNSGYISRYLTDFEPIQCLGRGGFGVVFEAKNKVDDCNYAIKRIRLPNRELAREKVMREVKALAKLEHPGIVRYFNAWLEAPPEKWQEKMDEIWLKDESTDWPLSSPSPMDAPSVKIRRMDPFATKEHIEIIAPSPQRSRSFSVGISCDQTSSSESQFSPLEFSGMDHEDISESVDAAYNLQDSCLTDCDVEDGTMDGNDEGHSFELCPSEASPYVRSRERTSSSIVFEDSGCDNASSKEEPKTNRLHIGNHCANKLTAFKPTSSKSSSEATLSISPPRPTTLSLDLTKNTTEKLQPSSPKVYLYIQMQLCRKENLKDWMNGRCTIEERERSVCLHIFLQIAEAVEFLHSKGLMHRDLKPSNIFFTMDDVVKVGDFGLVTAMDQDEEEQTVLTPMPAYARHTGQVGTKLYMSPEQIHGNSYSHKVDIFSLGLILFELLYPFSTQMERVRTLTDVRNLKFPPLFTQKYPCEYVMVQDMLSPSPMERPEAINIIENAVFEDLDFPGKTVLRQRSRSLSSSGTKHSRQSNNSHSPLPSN
STAT1 blocker: STAT1 signaling inhibition | 200,000 tested, 0.35% active | NIH 3T3 STAT1-luciferase reporter, IFN-gamma, luminescence | inhibition, % at 5.5 µM | AID 920;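 active = inhibition above a set limit, the mean inhibition across all tested compounds plus 3 SD, cut at about 34% in these data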;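 note: 0% = IFN-gamma with DMSO and 100% = IFN-gamma with 300 µM nifuroxazide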
STAT3 act-2: STAT3 activation, confirmation assay; U3A STAT3-luciferase reporter, IL-6 potentiation, luminescence; U3A cells lack STAT1; 100 means same as IL-6 alone; shares compounds with STAT3 act-1; 1,200 tested, 64% active; potentiation (% of control), % at 5.7 µM;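 active = percent activation of the STAT3 luciferase reporter above a set limit taken from the earlier primary screen, cut at about 130% in these data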;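 note: 0% = background signal of medium plus substrate and 100% = median of IL-6 with DMSO wells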
NFkB act 2: NF-kappaB activation in STAT3 activator counter-screen; activation (% of control), % at 5.7 µM; human cells, NF-kappaB reporter activation; 1,200 tested, 11% active; AID 1309; shares compounds with STAT3 act-1; in the data active = activation above about 120%;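 note: reporter induced by TNF-alpha stimulation; 100% = median of stimulated DMSO wells and 0% = no signal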
STAT1 act: STAT1 activation in STAT3 activator counter-screen; AID 1318; activation (% of control), % at 5.7 µM; NIH 3T3 STAT1-luciferase reporter, IFN-gamma, luminescence; shares compounds with STAT3 act-1; 1,200 tested, 13% active;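 active = activation above the solvent-only control well mean plus 3 SD, set per screening run, cut at about 120% in these data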;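 note: 100% = IFN-gamma with DMSO median signal so 100% means no change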
* hit, by the source's call; i = inactive; / = no result shown; + = active, no number. Shown are actives, neighbours in structure and some others; about 1.4% of the full set was active somewhere.

SMILES	STAT3 inh	STAT3 act-1	Platelet DG rel	PERK inhibitor	STAT1 blocker	STAT3 act-2	NFkB act 2	STAT1 act
COc1ccc(N/C=C\C(=O)c2ccc3c(c2)OCO3)cc1	30.5	72.9	15.0	0.7	-12.9	/	/	/
CC(C)(C)N=C1NN=C(c2ccc(Cl)cc2)CS1	/	/	1.1	0.2	/	/	/	/
CSc1nc2ccccc2cc1/C=C(\C#N)c1cccc(Cl)c1	0.7	104.5	-7.3	0.4	-0.2	/	/	/
Cc1c(C#N)c2ccccc2n1CC(=O)O	-62.8	158.8*	5.1	0.8	6.1	161.4*	102.5	108.1
COc1cc(/C=N/NC(=O)c2ccc(O)cc2)ccc1OCC(=O)N1CC(C)OC(C)C1 (stereo not drawn)	/	/	10.9	1.5	/	/	/	/
Cc1cc(C)c(NC(=O)CS(=O)CC(=O)NCC2CCCO2)c(C)c1 (stereo not drawn)	-46.5	140.0*	4.1	0.3	1.1	123.8	106.4	104.1
N/C(=N\NC(=O)c1ccc(F)cc1)c1cc2ccccc2oc1=O	-42.4	146.5*	-1.3	-0.1	0.3	142.1*	109.0	103.8
CC1(C)Cc2c(sc3[nH]c(=S)[nH]c(=O)c23)CO1	5.7	102.5	-3.8	0.6	-5.5	/	/	/
Cc1nc2ccc3nc(NC(=O)C4COc5ccccc5O4)sc3c2s1 (stereo not drawn)	14.5	88.3	0.5	-0.5	3.7	/	/	/
O=C(CSc1nnc(C2CC2)n1CC1CCCO1)Nc1ccccc1Cl (stereo not drawn)	/	/	7.0	/	/	/	/	/
COC(=O)CCC(=O)NC(=S)Nc1sc(C)c(C)c1C(N)=O	-46.8	139.5*	-1.7	-0.1	1.5	103.8	137.4*	105.8
CC(=O)NCCc1c[nH]c2ccc(OCc3ccccc3)cc12	/	/	-19.2	/	/	/	/	/
CC1CN(C(=O)Cn2cc(SCC(=O)N3CCOCC3)c3ccccc32)CC(C)O1 (stereo not drawn)	/	/	0.5	/	/	/	/	/
Cc1cc2cc3c(cc2nc1SCC(=O)Nc1nc(C)c(C)s1)OCO3	-81.7	168.7*	-0.2	0.7	8.3	133.0*	103.2	103.0
Cc1ccc(-n2nnnc2SCn2nnc3ccccc3c2=O)cc1	-5.1	108.3	/	-0.3	-7.1	/	/	/
C/C(=N\Nc1nc(-c2cc(C)ccc2C)cs1)c1cc2c(ccc3ccccc32)oc1=O	-46.7	146.4*	-2.1	0.7	1.5	106.5	100.2	94.8
COc1cc2c(cc1OC)CN(CC(=O)Nc1ccccc1C#N)CC2	-63.9	159.1*	2.0	-0.9	4.4	138.2*	104.5	93.9
COc1cc(NC(=O)c2cc(C3CC3)on2)c(OC)cc1Cl	-59.8	159.3*	1.2	0.8	1.0	149.9*	103.2	98.0
O=C(O)Cn1cc(/C=C2\SC(=O)N(c3ccccc3)C2=O)c2ccccc21	11.8	96.9	1.9	-0.2	-11.0	/	/	/
CCc1ccc(/C=N/N2CCN(c3ccccn3)CC2)cc1	/	/	13.1	-0.2	/	/	/	/
COc1ccc(CCNC(=O)CN2C(=O)NC(C)(c3ccc([N+](=O)[O-])cc3)C2=O)cc1 (stereo not drawn)	7.7	96.9	3.1	0.7	-0.6	/	/	/
COc1ccc(S(=O)(=O)N2CCN(Cc3c[nH]c4ccccc34)CC2)cc1	-15.3	121.3	2.2	-0.4	-3.0	/	/	/
COCc1cc(C)nc(SCC(=O)Nc2ccc(N3CCOCC3)cc2)c1C#N	/	/	-4.1	/	/	/	/	/
O=C(OCc1nc2ccccc2s1)c1cnccn1	-37.1	136.2*	18.9	1.4	-16.6	145.8*	119.3	139.9*
CC(=O)Nc1cccc(NC(=O)CSc2ccc(-c3cccnc3)nn2)c1	-51.1	140.4*	1.8	0.3	-5.3	114.5	98.5	106.0
SMILES	STAT3 inh	STAT3 act-1	Platelet DG rel	PERK inhibitor	STAT1 blocker	STAT3 act-2	NFkB act 2	STAT1 act
CCc1ccc(NC(=O)Cn2nc(C(=O)O)c3ccccc3c2=O)cc1	/	/	-13.8	/	/	/	/	/
COc1ccc(/C=N/NC(=O)c2c(C)nnn2-c2nonc2N)cc1OC	24.5	82.8	-6.8	0.2	-4.7	/	/	/
COc1cc2c(cc1NC(=O)C(C)Sc1nc3ccccc3n1C)oc1ccccc12 (stereo not drawn)	-22.2	119.2	13.8	0.3	3.9	/	/	/
COC(=O)c1cc2c(s1)-c1ccccc1CC2	-64.5	163.5*	7.5	0.4	-21.2	149.5*	112.1	125.7*
Nc1cc2c(cc1O)CCCC2	-35.2	137.4*	10.5	-0.6	-7.2	182.8*	118.3	146.9*
COC(=O)COc1ccc(-n2cnnn2)cc1	-0.5	106.8	-1.2	2.7	-4.8	/	/	/
O=C(Nc1nc(-c2ccccc2)cs1)C1COc2ccccc2O1 (stereo not drawn)	12.9	89.3	-0.6	-0.3	-11.8	/	/	/
O=C(CN1CCCCC1)Nc1ccc(NC(=O)c2ccccc2Cl)cc1Cl	2.0	96.5	0.2	-0.1	13.7	/	/	/
Cc1nc(NC(=O)c2ccco2)sc1-c1csc(Nc2ccc(Cl)cc2)n1	-56.4	145.5*	2.3	-0.7	1.8	123.8	102.2	100.7
Oc1ccccc1C1CC(c2cccs2)=NC(c2ccc(Cl)cc2)N1 (stereo not drawn)	-44.7	140.4*	-7.4	0.5	33.1	139.3*	107.8	91.1
CN1N=C(C(=O)N2CCc3c([nH]c4ccccc34)C2c2ccccc2Cl)CCC1=O (stereo not drawn)	-59.1	156.2*	-1.7	0.3	-15.4	177.9*	121.4*	122.6*
Cn1c(-c2ccc(Cl)nc2)nc2ccccc21	/	/	5.5	/	/	/	/	/
COc1cc2c(cc1NC(=O)c1ccncc1)oc1ccccc12	-60.5	154.8*	-3.3	-2.0	-18.2	136.6*	104.9	119.7
O=[N+]([O-])c1ccc(S(=O)(=O)N2CCN(Cc3c[nH]c4ccccc34)CC2)cc1	-61.8	151.8*	-6.1	-1.5	13.8	155.2*	104.5	99.7
COc1ccc(NC(=O)c2sc(SC)nc2N)cc1	-34.9	136.2*	5.8	-0.6	-24.8	162.2*	126.8*	150.1*
O=C(CN1CCC2(CC1)OCCO2)c1c[nH]c2ccccc12	-54.2	147.6*	-4.8	-0.5	-2.7	122.9	105.1	97.9
O=C(CSc1nc2c([nH]c3ccccc32)c(=O)n1-c1ccc(F)cc1)NCc1ccco1	-40.0	142.1*	-3.6	-0.6	14.0	118.8	94.0	87.2
COc1ccc(C(=O)N2N=C(c3ccc(NS(C)(=O)=O)cc3)CC2c2cccs2)cc1 (stereo not drawn)	/	/	0.0	/	/	/	/	/
Fc1cccc(C2NN=C(c3ccccc3)S2)c1 (stereo not drawn)	39.5	66.1	17.1	0.1	-71.1	/	/	/

From PubChem BioAssay
